According to ChEMBL document CHEMBL3758144, “Dihydroisocoumarin Derivatives from Marine-Derived Fungal Isolates and Their Anti-inflammatory Effects in Lipopolysaccharide-Induced BV2 Microglia” (J Nat Prod, 2015):
Active and inactive are the calls of the source. The calls are words filed in the database; no cut-off is given here.

Columns and labels:
[1] = Cytotoxicity against […] BV2 cells at 10 to 80 uM by MTT assay; assay type: cell-based; settings: bv-2, 80 µM
In short: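 MTT added to BV2 cell suspension (1 × 10^5 cells/mL), incubated 30 min. Formazan dissolved in acidic 2-propanol and read at 540 nm. Compounds tested at 10−80 μM.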

BV-2 [2] = test: Inhibition of LPS-induced COX2 expression in […] BV2 cells pretreated for 30 mins followed by LPS stimulation measured for 24 hrs by Western blot analysis; assay type: functional, cell-based; settings: Mus musculus
In short: (§1)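 BV2 microglia pretreated 30 min with test agent at 20−80 μM, then LPS 1 μg/mL for 24 h. Lysates in 20 mM Tris-HCl pH 7.4 with protease inhibitors, protein by Lowry. SDS-PAGE, nitrocellulose transfer, milk block, ECL detection. Band densitometry normalized to β-actin.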

[3] = (§2) Antiinflammatory activity in LPS-induced […] BV2 cells assessed as reduction in NO production pretreated for 30 mins followed by LPS stimulation measured for 24 hrs by Greiss assay; assay type: functional, cell-based; settings: BV-2
In short: (§3)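 BV2 microglia in DMEM with 10% heat-inactivated FBS, penicillin/streptomycin and 2 mM L-glutamine at 37 °C, 5% CO2. Pretreated 30 min with test agent (10−80 μM range), then LPS 1 μg/mL for 24 h. Nitrite in supernatant measured by Griess reagent, absorbance at 525 nm. IC50 from mean of three experiments ± SD.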

BV-2 [4] = test: as §2; assay type: functional, cell-based; settings: Mus musculus; in short: as §3
[5] = (§4) Antiinflammatory activity in LPS-induced […] BV2 cells assessed as reduction in PGE2 production pretreated for 30 mins followed by LPS stimulation measured for 24 hrs by ELISA; assay type: functional, cell-based; settings: BV-2
In short: (§5)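 BV2 microglia cultured in 24-well plates and preincubated 30 min with test agent (10−80 μM range), then stimulated 24 h with LPS 1 μg/mL. Supernatant PGE2 quantified by ELISA kit. IC50 from mean of three experiments ± SD.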

BV-2 [6] = test: as §4; assay type: functional, cell-based; settings: Mus musculus; in short: as §5
BV-2 [7] = test: Inhibition of LPS-induced iNOS expression in […] BV2 cells pretreated for 30 mins followed by LPS stimulation measured for 24 hrs by Western blot analysis; assay type: functional, cell-based; settings: Mus musculus; in short: as §1
[8] = target: T1, Nuclear factor NF-kappa-B p105 subunit (Homo sapiens) (UniProt P19838); test: Inhibition of LPS-induced p50 translocation from cytosol to nucleus in […] BV2 cells pretreated for 30 mins followed by LPS stimulation for 30 mins by Western blot analysis; assay type: cell-based; settings: BV-2
T1 sequence (whole entry): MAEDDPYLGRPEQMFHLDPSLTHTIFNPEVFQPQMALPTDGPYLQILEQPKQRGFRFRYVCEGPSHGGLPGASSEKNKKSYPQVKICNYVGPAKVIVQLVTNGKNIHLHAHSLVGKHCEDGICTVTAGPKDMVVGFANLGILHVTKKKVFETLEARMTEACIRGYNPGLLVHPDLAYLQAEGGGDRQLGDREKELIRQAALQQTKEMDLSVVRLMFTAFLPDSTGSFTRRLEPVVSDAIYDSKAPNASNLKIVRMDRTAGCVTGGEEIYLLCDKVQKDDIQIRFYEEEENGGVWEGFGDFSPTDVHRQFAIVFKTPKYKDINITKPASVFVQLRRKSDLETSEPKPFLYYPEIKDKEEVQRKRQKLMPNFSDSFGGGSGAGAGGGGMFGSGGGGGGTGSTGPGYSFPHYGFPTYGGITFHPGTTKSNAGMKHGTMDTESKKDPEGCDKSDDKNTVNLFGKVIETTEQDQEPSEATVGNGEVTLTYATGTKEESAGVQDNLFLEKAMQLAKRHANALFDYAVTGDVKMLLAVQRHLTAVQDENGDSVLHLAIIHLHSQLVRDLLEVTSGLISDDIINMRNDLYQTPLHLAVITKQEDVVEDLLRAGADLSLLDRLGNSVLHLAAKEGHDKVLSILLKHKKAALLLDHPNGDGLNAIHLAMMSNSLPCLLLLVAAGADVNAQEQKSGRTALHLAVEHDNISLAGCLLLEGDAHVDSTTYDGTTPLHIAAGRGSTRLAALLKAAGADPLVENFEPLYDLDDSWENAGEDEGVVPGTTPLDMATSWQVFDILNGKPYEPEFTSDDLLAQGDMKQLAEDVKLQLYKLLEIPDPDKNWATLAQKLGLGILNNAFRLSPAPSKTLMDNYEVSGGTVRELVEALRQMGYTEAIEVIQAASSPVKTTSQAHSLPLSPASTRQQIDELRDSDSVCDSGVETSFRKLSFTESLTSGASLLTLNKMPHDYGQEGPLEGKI
In short: (§6)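 BV2 microglia pretreated 30 min with test agent (20, 40, 80 μM), then LPS for 30 min. Cytosolic and nuclear fractions prepared with NE-PER reagents. Western blot for IκB-α, phospho-IκB-α, p65 and p50. Densitometry normalized to β-actin (cytosol) or PCNA (nucleus). Mean of three experiments ± SD.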

[9] = target: T2, NF-kappa-B inhibitor alpha (Homo sapiens) (UniProt P25963); test: Inhibition of IkappaB-alpha phosphorylation in LPS-induced […] BV2 cells pretreated for 30 mins followed by LPS stimulation for 30 mins by Western blot analysis; assay type: cell-based; settings: BV-2; in short: as §6
T2 sequence (whole entry): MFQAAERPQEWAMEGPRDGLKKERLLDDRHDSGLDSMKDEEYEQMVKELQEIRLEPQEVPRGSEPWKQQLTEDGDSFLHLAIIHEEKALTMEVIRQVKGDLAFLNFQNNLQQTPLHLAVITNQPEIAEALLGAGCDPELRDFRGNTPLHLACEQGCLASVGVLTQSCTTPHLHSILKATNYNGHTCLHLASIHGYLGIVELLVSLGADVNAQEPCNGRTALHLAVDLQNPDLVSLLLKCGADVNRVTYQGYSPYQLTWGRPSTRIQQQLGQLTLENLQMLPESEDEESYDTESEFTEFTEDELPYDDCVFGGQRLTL

[10] = Effect on p38 expression in […] BV2 cells at 20 to 80 uM pretreated for 30 mins followed by LPS stimulation for 30 mins by Western blot analysis; assay type: ADME, cell-based; settings: bv-2, 0.5 h
In short: (§7)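 BV2 microglia pretreated 30 min with test agent (20−80 μM), then LPS 1 μg/mL for 30 min. Total and phosphorylated ERK, JNK and p38 detected by Western blot (SDS-PAGE, nitrocellulose, ECL).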

BV-2 [11] = test: Inhibition of ERK phosphorylation in […] BV2 cells at 20 to 80 uM pretreated for 30 mins followed by LPS stimulation for 30 mins by Western blot analysis; assay type: cell-based; in short: as §7
JNK (Mus musculus) = test: Inhibition of JNK phosphorylation in mouse BV2 cells at 20 to 80 uM pretreated for 30 mins followed by LPS stimulation for 30 mins by Western blot analysis; settings: BV-2
[12] = target: T2, NF-kappa-B inhibitor alpha (Homo sapiens); test: Inhibition of IkappaB-alpha degradation in LPS-induced […] BV2 cells pretreated for 30 mins followed by LPS stimulation for 30 mins by Western blot analysis; assay type: cell-based; settings: BV-2; in short: as §6
[13] = target: Transcription factor p65 (Homo sapiens) (UniProt Q04206); test: Inhibition of LPS-induced p65 translocation from cytosol to nucleus in […] BV2 cells pretreated for 30 mins followed by LPS stimulation for 30 mins by Western blot analysis; assay type: cell-based; settings: BV-2; in short: as §6
Sequence of Transcription factor p65 (Homo sapiens) (Q04206 whole entry): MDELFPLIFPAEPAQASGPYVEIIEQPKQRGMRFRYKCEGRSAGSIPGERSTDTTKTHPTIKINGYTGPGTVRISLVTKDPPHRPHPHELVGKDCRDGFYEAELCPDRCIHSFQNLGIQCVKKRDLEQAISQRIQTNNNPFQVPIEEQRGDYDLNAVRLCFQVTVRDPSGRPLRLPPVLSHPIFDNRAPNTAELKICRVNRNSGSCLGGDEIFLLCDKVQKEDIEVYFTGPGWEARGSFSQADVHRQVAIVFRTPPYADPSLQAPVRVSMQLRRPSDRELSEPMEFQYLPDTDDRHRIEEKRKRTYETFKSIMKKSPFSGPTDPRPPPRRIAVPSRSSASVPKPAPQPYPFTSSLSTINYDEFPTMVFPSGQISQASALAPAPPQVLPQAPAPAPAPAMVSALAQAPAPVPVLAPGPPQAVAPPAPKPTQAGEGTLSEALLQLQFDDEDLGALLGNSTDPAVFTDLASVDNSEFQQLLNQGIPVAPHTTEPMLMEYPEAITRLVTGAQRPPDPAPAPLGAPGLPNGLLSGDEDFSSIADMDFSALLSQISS

[14] = Effect on ERK expression in […] BV2 cells at 20 to 80 uM pretreated for 30 mins followed by LPS stimulation for 30 mins by Western blot analysis; assay type: ADME, cell-based; settings: bv-2, 0.5 h; in short: as §7
p38 MAPK (Mus musculus) = test: Inhibition of p38 phosphorylation in mouse BV2 cells pretreated for 30 mins followed by LPS stimulation for 30 mins by Western blot analysis; settings: BV-2
[15] = Effect on JNK expression in […] BV2 cells at 20 to 80 uM pretreated for 30 mins followed by LPS stimulation for 30 mins by Western blot analysis; assay type: ADME, cell-based; settings: bv-2, 0.5 h; in short: as §7

Row | Structure (SMILES) | IC50 [3] [µM] | IC50 [5] [µM] | inhibition [8] | inhibition [9] | inhibition (JNK (Mus musculus)) | inhibition [12] | inhibition [13] | Activity (p38 MAPK (Mus musculus)) | Activity [1] | inhibition (BV-2 [2]) | Activity (BV-2 [4]) | Activity (BV-2 [6]) | inhibition (BV-2 [7]) | Activity [10] | inhibition (BV-2 [11]) | Activity [14] | Activity [15]
1 | C[C@H]1C[C@@H](O)C[C@H](C[C@H]2Cc3cc(O)cc(O)c3C(=O)O2)O1 | 65 | 61 | – | – | – | – | – | – | Non-toxic | Dose-dependent effect | Dose-dependent effect | Dose-dependent effect | Dose-dependent effect | – | – | – | –
2 | COc1cc(O)cc2c1C(=O)O[C@@H](C[C@H]1CCC[C@H](C)O1)C2 | 28 | 30 | – | – | – | – | – | – | Non-toxic | Dose-dependent effect | Dose-dependent effect | Dose-dependent effect | Dose-dependent effect | – | – | – | –
3 | C[C@H]1CCC[C@H](C[C@H]2Cc3cc(O)cc(O[C@H]4O[C@H](CO)[C@@H](O)[C@H]4O)c3C(=O)O2)O1 | 33 | 34 | Dose-dependent effect | Dose-dependent effect | inactive | Dose-dependent effect | Dose-dependent effect | Dose-dependent effect | Non-toxic | Dose-dependent effect | Dose-dependent effect | Dose-dependent effect | Dose-dependent effect | Non-toxic | inactive | Non-toxic | Non-toxic

Stronger by IC50 [3], values ahead:

Row | IC50 [3] [µM] | IC50 [5] [µM] | inhibition [8] | inhibition [9] | inhibition (JNK (Mus musculus)) | inhibition [12] | inhibition [13] | Activity (p38 MAPK (Mus musculus)) | Structure (SMILES) | Activity [1] | inhibition (BV-2 [2]) | Activity (BV-2 [4]) | Activity (BV-2 [6]) | inhibition (BV-2 [7]) | Activity [10] | inhibition (BV-2 [11]) | Activity [14] | Activity [15]
4 | 24 | 27 | – | – | – | – | – | – | C[C@H]1CCC[C@H](C[C@H]2Cc3cc(O)cc(O)c3C(=O)O2)O1 [CLADOSPORIN] | Non-toxic | Dose-dependent effect | Dose-dependent effect | Dose-dependent effect | Dose-dependent effect | – | – | – | –
5 | 21 | 21 | – | – | – | – | – | – | COc1cc(O)c2c(c1)C[C@H](C[C@H]1CCC[C@H](C)O1)OC2=O | Non-toxic | Dose-dependent effect | Dose-dependent effect | Dose-dependent effect | Dose-dependent effect | – | – | – | –
6 | 20 | 23 | – | – | – | – | – | – | C[C@@H]1O[C@@H](C[C@H]2Cc3cc(O)cc(O)c3C(=O)O2)CC[C@@H]1O | Non-toxic | Dose-dependent effect | Dose-dependent effect | Dose-dependent effect | Dose-dependent effect | – | – | – | –
